For 30 molecules, IC50 results are on record in ChEMBL document CHEMBL1134586, “S(+)-4-(1-Phenylethylamino)quinazolines as inhibitors of human immunoglobulin E synthesis: potency is dictated by stereochemistry and atomic point charges at N-1” (J Med Chem, 2001).

In one experiment the test system is B-cell. Put plainly: Antiproliferative effects in the human B-cell line transfected with a plasmid in which luciferase gene is under the control of a 630bp, involved in the IL-4 response which induces IgE-GLP activity. It counts as functional, cell-based. In outline:
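Viability of the stably transfected BL2 luciferase-reporter clone was measured in cultures run in parallel with the reporter assay. Intact mitochondria were quantified in duplicates, and half-maximal inhibition came from a logistic fit.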

The species named for the next experiment is Homo sapiens. Put plainly: Direct inhibition of the IgE-Germ line promoter (IGE-GLP-RGA) activity which is responsible in synthesis of IgE in human splenocytes. It is filed as functional. In a few lines: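 BL2 B-cells were stably transfected with luciferase under a 630 bp IgE-germline promoter fragment and selected in G418. Cells were lysed for dual-luciferase readout in duplicates, and IC₅₀ came from a logistic fit.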

Experiment [1] addresses Epidermal growth factor receptor (Homo sapiens, UniProt P00533). Put plainly: Inhibition of EGF-induced Tyrosine phosphorylation in A431 cells expressing EGF-R.

Epidermal growth factor receptor, sequence (P00533 whole entry): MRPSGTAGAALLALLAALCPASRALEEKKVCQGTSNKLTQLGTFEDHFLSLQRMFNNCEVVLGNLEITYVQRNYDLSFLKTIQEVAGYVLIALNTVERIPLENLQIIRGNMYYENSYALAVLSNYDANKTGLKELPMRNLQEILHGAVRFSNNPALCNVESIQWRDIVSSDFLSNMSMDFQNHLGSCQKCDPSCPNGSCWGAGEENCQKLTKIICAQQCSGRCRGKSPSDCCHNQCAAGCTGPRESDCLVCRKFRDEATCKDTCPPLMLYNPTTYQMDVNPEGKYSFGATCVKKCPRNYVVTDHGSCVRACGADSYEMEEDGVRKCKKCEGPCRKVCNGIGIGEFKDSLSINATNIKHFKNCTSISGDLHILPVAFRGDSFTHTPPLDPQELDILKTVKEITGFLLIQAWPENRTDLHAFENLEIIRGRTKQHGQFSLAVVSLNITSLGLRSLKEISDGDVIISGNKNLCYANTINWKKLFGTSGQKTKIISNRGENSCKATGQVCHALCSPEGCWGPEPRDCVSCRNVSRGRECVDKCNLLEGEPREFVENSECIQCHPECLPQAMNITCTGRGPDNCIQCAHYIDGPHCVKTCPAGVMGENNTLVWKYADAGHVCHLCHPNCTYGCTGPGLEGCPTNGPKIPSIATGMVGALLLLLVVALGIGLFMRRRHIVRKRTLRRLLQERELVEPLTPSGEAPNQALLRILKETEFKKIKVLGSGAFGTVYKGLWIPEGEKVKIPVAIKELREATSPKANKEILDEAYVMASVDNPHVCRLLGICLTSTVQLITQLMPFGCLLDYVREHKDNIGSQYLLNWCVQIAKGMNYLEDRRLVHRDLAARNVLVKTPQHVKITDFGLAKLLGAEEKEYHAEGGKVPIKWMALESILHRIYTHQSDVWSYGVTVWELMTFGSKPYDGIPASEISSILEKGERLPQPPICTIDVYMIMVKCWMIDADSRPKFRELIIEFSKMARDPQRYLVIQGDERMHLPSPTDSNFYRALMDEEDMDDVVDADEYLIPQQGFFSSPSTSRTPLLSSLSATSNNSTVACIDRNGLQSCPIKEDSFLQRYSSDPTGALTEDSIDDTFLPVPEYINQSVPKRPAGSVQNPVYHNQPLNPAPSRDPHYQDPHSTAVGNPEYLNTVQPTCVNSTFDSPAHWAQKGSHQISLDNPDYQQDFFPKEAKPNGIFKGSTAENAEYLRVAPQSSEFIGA

With `c1ccc(Nc2ncnc3ccccc23)cc1`, the IC50 in the experiment on B-cell and in the experiment listed under Homo sapiens was > 2 µM throughout.

With `C[C@@H](Nc1ncnc2ccccc12)C1CCCCC1`, the IC50 in the experiment on B-cell and in the experiment listed under Homo sapiens was > 2 µM each time.

In the case of `OC[C@H](Nc1ncnc2ccccc12)c1ccccc1`, the IC50 was > 2 µM in the experiment with B-cell and 0.149 µM in the experiment filed under Homo sapiens.

As to `c1ccc2c(c1)CC[C@H]2Nc1ncnc2ccccc12`, the IC50 in the experiment with B-cell is > 2 µM; in the experiment listed under Homo sapiens, 1.02 µM.

For `Cc1cc(N[C@@H](C)c2ccccc2)nc(N)n1`, the IC50 in the experiment with B-cell and in the experiment filed under Homo sapiens was > 2 µM in each case.

As for `COc1ccc([C@H](C)Nc2ncnc3ccccc23)cc1`, the IC50 in the experiment with B-cell is > 2 µM; in the experiment filed under Homo sapiens, 0.045 µM.

`C[C@H](Nc1[nH]cnc2c3ccccc3nc1-2)c1ccccc1` yielded an IC50 in experiment [1] of 0.05 µM.

Consider `C[C@H](Nc1ncnc2ccsc12)c1ccccc1`, for which the IC50 in the experiment with B-cell and in the experiment listed under Homo sapiens was > 2 µM throughout.

As to `CC[C@H](Nc1ncnc2ccccc12)c1ccccc1`, the IC50 was > 2 µM with B-cell and 0.147 µM in the experiment filed under Homo sapiens.

For `C[C@H](Nc1nccc2ccccc12)c1ccccc1`, the IC50 with B-cell and in the experiment filed under Homo sapiens was > 2 µM each time.

With `C[C@H](Nc1ccnc2ccccc12)c1ccccc1`, the figures for the IC50 in the experiment with B-cell and in the experiment listed under Homo sapiens were > 2 µM and 0.701 µM, respectively.

As for `C[C@H](Nc1ncnc2sccc12)c1ccccc1`, the IC50 with B-cell is > 2 µM; in the experiment listed under Homo sapiens, 0.37 µM.

With `C[C@H](Nc1ncnc2ccccc12)c1ccc2ccccc2c1`, the IC50 is 1.63 µM in the experiment with B-cell and 0.014 µM in the experiment listed under Homo sapiens.

As to `C[C@@H](Nc1ncnc2ccccc12)c1ccc2ccccc2c1`, the IC50 with B-cell and in the experiment listed under Homo sapiens was > 2 µM throughout.

For the molecule `Cc1csc2c(N[C@@H](C)c3ccccc3)ncnc12`, the IC50 in the experiment on B-cell and in the experiment listed under Homo sapiens was > 2 µM throughout.

`Cc1cc2c(N[C@@H](C)c3ccccc3)[nH]cnc-2n1`: the IC50 in the experiment on B-cell and in the experiment filed under Homo sapiens was > 2 µM each time.

On to `c1ccc2c(c1)CC[C@@H]2Nc1ncnc2ccccc12`, for which the IC50 in the experiment on B-cell and in the experiment filed under Homo sapiens was > 2 µM each time.

With `C[C@H](Nc1ncnc2ccccc12)c1ccc(Br)cc1`, the IC50 in the experiment with B-cell was > 2 µM; in the experiment filed under Homo sapiens, 0.072 µM.

As for `COc1cc2ncnc(N[C@@H](C)c3ccccc3)c2cc1OC`, the IC50 in the experiment on B-cell and in the experiment filed under Homo sapiens was > 2 µM throughout.

Turning to `Cc1csc2ncnc(N[C@@H](C)c3ccccc3)c12`, the results for the IC50 in the experiment with B-cell and in the experiment filed under Homo sapiens were 1.48 µM and 0.13 µM, respectively.

For the molecule `Cc1ccc([C@H](C)Nc2ncnc3ccccc23)cc1`, the IC50 in the experiment with B-cell was > 2 µM; in the experiment listed under Homo sapiens, 0.046 µM.

For `Cc1cc(N[C@@H](C)c2ccccc2)c2ccccc2n1`, the IC50 with B-cell and in the experiment filed under Homo sapiens was > 2 µM each time.

For `CC(c1ccccc1)N(C)c1ncnc2ccccc12` (centres undefined), the IC50 in the experiment on B-cell and in the experiment filed under Homo sapiens was > 2 µM throughout.

Turning to `C[C@H](Nc1[nH]cnc2ncnc1-2)c1ccccc1`, the IC50 in the experiment on B-cell and in the experiment listed under Homo sapiens was > 2 µM throughout.

On to `C[C@H](Nc1ncnc2ccccc12)c1ccccc1`, for which the figures for the IC50 in the experiment with B-cell and in the experiment listed under Homo sapiens were > 2 µM and 0.127 µM, respectively.

Consider `C[C@@H](Nc1ncnc2ccccc12)c1ccccc1`, for which the IC50 with B-cell and in the experiment listed under Homo sapiens was > 2 µM throughout.

`C[C@H](Nc1ncnc2ccccc12)C1CCCCC1`: the IC50 in the experiment on B-cell is > 2 µM; in the experiment filed under Homo sapiens, 0.081 µM.

On to `c1ccc(CNc2ncnc3ccccc23)cc1`, for which the IC50 with B-cell and in the experiment listed under Homo sapiens was > 2 µM in each case.

For `COc1cccc([C@H](C)Nc2ncnc3ccccc23)c1`, the IC50 with B-cell is > 2 µM; in the experiment filed under Homo sapiens it was 0.023 µM.

`CSc1nccc(N[C@@H](C)c2ccccc2)n1`: the figures for the IC50 in the experiment with B-cell and in the experiment listed under Homo sapiens were > 2 µM and 0.931 µM, respectively.

The IC50 is the midpoint of a concentration-inhibition curve. Lower therefore signals greater potency.
